This is an account of results in PubChem BioAssay.

Calls of active or inactive are those of the source.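 Rule for the calls, unless noted: active = inhibition above 20% together with a positive visual image hit; inconclusive = visual image hit but inhibition not above 20%; inactive = no visual image hit.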

Assay [1] is described as follows: inhibitors of TNFa-induced NFkB p65 translocation, primary screen, imaging, HUVEC, MLSMR starter and 10KST1 sets (AID 438).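 For inhibition: signal is the nuclear over cytoplasmic p65 intensity ratio per well.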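 Note: compound added about 3h40 before a 20 min TNFalpha stimulation.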 The conditions noted are these: HUVEC TNFa-induced p65 nuclear translocation; cell count: measured here: nuclei count (cytotoxicity indicator), at 2.08 µM; inhibition: at 2 µM, stronger effect = higher value, 0% TNFa-plus-vehicle, 100% no-TNFa wells.
The nature of assay [2]: endothelial E-selectin expression blockers – imaging, HUVEC, immunofluorescence, MLSMR starter and 10KST1 sets, primary screen (AID 487;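 active = visually confirmed hit in the image check and inhibition above 20%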;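 for inhibition: signal is fraction of cell area covered by stained E-selectin grains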;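 for nuclei count: 100% = median nuclei count of all wells on the same plate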). As to conditions: HUVEC TNFalpha-induced E-selectin immunofluorescence imaging, at 2 µM; inhibition: stronger effect = higher value; nuclei count: measured here: cell number, toxicity.
The nature of assay [3]: Primary imaging screen for DUSP6 inhibitors that restore phospho-Erk in transfected HeLa cells, chemical complementation (AID 609;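 active = compounds giving at least 50% inhibition in the cell-based MKP-3 phosphatase rescue imaging test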;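 for inhibition: phospho-Erk level distribution per well compared with pooled transfected vehicle control wells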). The conditions noted are these: HeLa MKP-3 transfected, phospho-Erk imaging KS statistic, at 10 µM, cells stimulated with TPA for 15 min.
In assay [4] the target is Dual specificity protein phosphatase 6 (Homo sapiens) (UniProt Q16828). The description is as above. The conditions noted are these: HeLa MKP-3 transfected, phospho-Erk imaging KS statistic; at 10 µM; stronger effect = higher value; cells stimulated with TPA for 15 min.
Assay [5] addresses Voltage-gated potassium channel subunit beta-2 (Rattus norvegicus) (UniProt P62483). Nature of the assay: inhibitors of rat Kvbeta2 reductase activity – biochemical, NADPH fluorescence, primary screen (AID 622;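 active = fluorescence slope higher than the sample average by over 3 SD, cut at about -0.22 in these data, passing the limit was not always enough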;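 note: slope of raw intensity against log time taken from 70 to 1610 s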). As to conditions: recombinant KvBeta, 4-cyanobenzaldehyde reduction, at 10 µM, stronger effect = higher value.
Assay [6] has the same target. Nature of the assay: enhancers of rat Kvbeta2 NADPH turnover – biochemical, NADPH fluorescence, primary screen (AID 623;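 active = NADPH fluorescence slope more negative than the mean of all samples by about 3 SD, 99.7% confidence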;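 note: fluorescence intensity change per second fitted from 20 to 320 s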). The conditions noted are these: Recombinant KvBeta, NADPH fluorescence decrease slope, 10 min; at 10 µM; stronger effect = lower value.
Assay [7] has as its target Alpha-2C adrenergic receptor (Homo sapiens) (UniProt P18825). Nature of the assay: compounds altering alpha2C-coupled GIRK flux – cell-based, HEK293 alpha2C/GIRK1/2, thallium flux, primary screen (AID 624;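 active = fluorescence slope after compound addition differing from the mean of all screened samples at 99.7% confidence, in either direction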;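 note: slope of fluorescence ratio to pre-addition baseline per second over 15 to 24 s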). As to conditions: thallium flux BTC fluorescence, at 10 µM, actives lie on both sides.
Assay [8] is described as follows: inhibitors of larval lipid processing in zebrafish, primary screen, whole organism, PED6 fluorescence, gall bladder and intestine (AID 686;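 active = a full or partial loss of lipid-probe fluorescence in the fish gall bladder, intestine or both, judged by eye; inactive = no fluorescence loss, or compound toxic to the fish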;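 note: signal comes from phospholipase A2 cleavage of quenched PED6 carried via bile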). The conditions noted are these: Zebrafish larvae PED6 lipid processing, fluorescence scoring; screened at 20 µM (by protocol). The gist of the method: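 Doses: 20 µM single dose. Test system: live zebrafish larvae aged 5-7 days, whole organism. Quantity: five larvae per well. Measured by: By-eye fluorescence microscopy. Reagent: ingested quenched lipid PED6 at 100 nM. Read-out: visual per-well fluorescence inhibition score. Times: overnight exposure of larvae to compound plus PED6.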

A short description of assay [9]: loss of swimming-algae plug formation – whole organism, Chlamydomonas reinhardtii, WT vs cilia-less mutant, absorbance, 96-well, primary screen (AID 463189;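 active = inhibition at or above 50% relative to wild type and mutant plate controls; inactive = inhibition below 50%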;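 note: 0% = wild type cc124 cells in DMSO and 100% = ciliumless bld1 mutant cells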). As to conditions: Chlamydomonas reinhardtii gravitaxis, OD600 absorbance, 2 days; at 10 µM; stronger effect = higher value.
[10] abbreviates: measured here: cell density z-score.
The mark [11] stands for this setting: measured here: nuclear c-Myc green intensity z-score.
The mark [12] stands for this setting: measured here: nuclear pErk red intensity z-score, stronger effect = higher value.

Voltage-gated potassium channel subunit beta-2 (Rattus norvegicus), sequence (P62483 whole entry, looked up): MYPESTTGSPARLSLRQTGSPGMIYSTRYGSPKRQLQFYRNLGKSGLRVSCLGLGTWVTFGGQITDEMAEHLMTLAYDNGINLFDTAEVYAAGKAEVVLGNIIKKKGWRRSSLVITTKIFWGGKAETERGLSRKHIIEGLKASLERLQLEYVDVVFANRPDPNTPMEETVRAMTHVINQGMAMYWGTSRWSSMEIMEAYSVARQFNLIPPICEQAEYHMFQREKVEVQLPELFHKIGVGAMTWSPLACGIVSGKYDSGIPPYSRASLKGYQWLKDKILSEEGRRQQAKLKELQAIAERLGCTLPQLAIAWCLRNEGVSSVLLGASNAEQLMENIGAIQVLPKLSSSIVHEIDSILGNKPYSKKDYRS
Dual specificity protein phosphatase 6 (Homo sapiens), sequence (Q16828 whole entry, looked up): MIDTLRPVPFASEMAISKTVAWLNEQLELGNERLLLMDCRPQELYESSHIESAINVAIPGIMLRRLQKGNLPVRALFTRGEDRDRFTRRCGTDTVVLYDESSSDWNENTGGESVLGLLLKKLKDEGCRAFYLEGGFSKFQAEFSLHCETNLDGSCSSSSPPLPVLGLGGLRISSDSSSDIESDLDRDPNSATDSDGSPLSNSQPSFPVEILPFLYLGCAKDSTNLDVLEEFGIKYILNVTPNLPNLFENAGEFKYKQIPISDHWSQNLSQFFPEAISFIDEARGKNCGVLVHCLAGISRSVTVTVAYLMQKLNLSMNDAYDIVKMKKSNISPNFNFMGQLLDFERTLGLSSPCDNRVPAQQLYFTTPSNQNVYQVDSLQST
Alpha-2C adrenergic receptor (Homo sapiens), sequence (P18825 whole entry, looked up): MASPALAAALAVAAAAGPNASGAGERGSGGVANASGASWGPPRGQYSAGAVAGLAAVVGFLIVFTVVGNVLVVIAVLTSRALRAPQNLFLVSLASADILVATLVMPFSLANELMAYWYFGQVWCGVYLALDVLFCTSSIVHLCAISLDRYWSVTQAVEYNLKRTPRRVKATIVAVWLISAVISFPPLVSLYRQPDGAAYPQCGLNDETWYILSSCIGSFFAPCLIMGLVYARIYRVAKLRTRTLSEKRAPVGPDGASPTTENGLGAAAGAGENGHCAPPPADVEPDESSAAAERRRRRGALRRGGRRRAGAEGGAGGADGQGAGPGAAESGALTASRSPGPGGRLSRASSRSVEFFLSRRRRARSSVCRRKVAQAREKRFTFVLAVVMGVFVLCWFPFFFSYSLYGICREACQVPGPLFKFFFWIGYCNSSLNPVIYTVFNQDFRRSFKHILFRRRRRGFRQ

A word on the inhibition: it is the relative decrease from the control value, in per cent. In the case of `c1coc(-c2nc3nc4ccccc4nc3n2-c2ccc3c(c2)OCCO3)c1`, in assay [1], the cell count amounted to 365. Moreover, the inhibition in assay [1] is -1.4% (inactive); in assay [2], -29.5% (inactive); in assay [4], 11.4% (inactive); in [9], 12.2% (inactive). Further, in assay [2], the nuclei count turned out to be 152%. Besides, the z-score is 0.934 in assay [3] (setting [10]), 0.669 in assay [3] (setting [11]) and -1.25 in assay [3] (setting [12]). Further, in [5], the fluorescence slope is -0.363 (inactive). Besides, the NADPH fluorescence slope in [6] was -0.000166 (inactive). The slope in assay [7] is 0.00503 (inactive). The compound was classed as inactive in [8].
Turning to `CCc1cccc(CC)c1N(COC)C(=O)Cn1nnc2ccccc21`, in assay [1], the cell count turned out to be 369. In addition, the inhibition was -11% (inactive) in assay [1], -230% (inactive) in [2], 20.8% (inactive) in [4] and 23.5% (inactive) in assay [9]. The nuclei count in assay [2] amounted to 180%. Besides, the z-score is 0.728 in [3] (setting [10]), 0.454 in assay [3] (setting [11]) and -0.0174 in assay [3] (setting [12]). In addition, the fluorescence slope in assay [5] was -0.394 (inactive). In addition, the NADPH fluorescence slope in [6] is -2.8e-05 (inactive). In addition, the slope in assay [7] is 0.00431 (inactive). In addition, the compound was called inactive in assay [8].
On to `COc1ccc(-n2c(=O)c3c4c(sc3n3c(C)nnc23)CC(C)CC4)cc1` (stereo not given), for which the cell count in [1] was determined as 617. The inhibition in assay [1] is 3.9% (inactive); in [2], 15.9% (inactive); in [4] it was -0.608% (inactive); in assay [9], 53.4% (active). Also, the nuclei count in assay [2] stood at 162%. For the same compound, the z-score in [3] (setting [10]) was -1.05; in [3] (setting [11]), 0.383; in assay [3] (setting [12]) it was -0.315. Further, the fluorescence slope in assay [5] is -0.324 (inactive). In addition, in assay [6], the NADPH fluorescence slope is 8.8e-06 (inactive). In addition, the slope in [7] is 0.00514 (inactive). The compound was called inactive in assay [8].
With `Cc1nc(N2CCOCC2)c(C#N)c2c1COC(C)(C)C2`, the cell count in assay [1] amounted to 582. Further, the inhibition in assay [1] was -0.2% (inactive); in assay [2], -43.9% (inactive); in assay [4], 3.66% (inactive); in [9], -6.08% (inactive). The nuclei count in [2] came to 99.8%. Further, the z-score in assay [3] (setting [10]) is -1.02; in assay [3] (setting [11]), 1; in assay [3] (setting [12]), -1.11. For the same compound, the fluorescence slope in assay [5] is -0.521 (inactive). In addition, the NADPH fluorescence slope in [6] was -4.3e-05 (inactive). For the same compound, the slope in assay [7] was 0.00501 (inactive). In addition, the call in assay [8] was inactive.
Take `CCN(CC)CCCN1C(=O)C(=O)/C(=C(/O)c2ccc(Cl)cc2)C1c1ccccn1` (stereo not given): in assay [1], the cell count was 355. Also, the inhibition is 3.2% (inactive) in assay [1], -70.8% (inactive) in assay [2], -15.8% (inactive) in [4] and 24.6% (inactive) in [9]. In addition, the nuclei count in assay [2] stood at 81.9%. Besides, the figures for the z-score in assay [3] (setting [10]), in [3] (setting [11]) and in assay [3] (setting [12]) were -2.05, -1.03 and 0.528, respectively. In assay [5], the fluorescence slope was -0.442 (inactive). Besides, in [6], the NADPH fluorescence slope is -0.000153 (inactive). Moreover, the slope in assay [7] was 0.00491 (inactive).
Turning to `O=C(NCc1ccco1)c1ccc(=O)oc1`, the cell count in assay [1] worked out at 352. The inhibition in assay [1] is -6% (inactive); in assay [2], -89.9% (inactive); in assay [4], 23.4% (inactive); in assay [9] it was 2.62% (inactive). Moreover, in assay [2], the nuclei count was found to be 167%. For the same compound, the results for the z-score in assay [3] (setting [10]), in assay [3] (setting [11]) and in assay [3] (setting [12]) were 0.958, 0.118 and -1.31, respectively. The fluorescence slope in assay [5] is -0.471 (inactive). In addition, the NADPH fluorescence slope in [6] was -0.000178 (inactive). For the same compound, the slope in assay [7] was 0.00508 (inactive). Besides, the compound was classed as inactive in assay [8].
As to `CCCc1nn(C)c2c1C(c1cccnc1)C(C#N)=C(N)O2` (stereo not given), the cell count in assay [1] worked out at 521. Moreover, the inhibition in [1] was -5.3% (inactive); in assay [2] it was -50.3% (inactive); in [4], 9.61% (inactive); in [9] it was 14.7% (inactive). Besides, the nuclei count in assay [2] was 183%. Moreover, the z-score in [3] (setting [10]) is 0.834; in assay [3] (setting [11]), 0.991; in assay [3] (setting [12]), -0.817. Besides, in assay [5], the fluorescence slope is -0.274 (inactive). In addition, in [6], the NADPH fluorescence slope is 4.2e-08 (inactive). Further, the slope in assay [7] was 0.00487 (inactive). In addition, the compound was called inactive in assay [8].
